Blank lines part the entries; values can stand above or below the compound they belong to. Calls of active or inactive are those of the source. No cut-off for these calls is given here.
Tests used:
Cavia porcellus [1] = organism: Cavia porcellus; assay: Percent inhibition of the leukotriene D4 (LTD4)-induced contraction of guinea pig tracheal spirals at 100 uM concentration; assay type: functional; conditions: Trachea
How it was run: (§1)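 Guinea pig tracheal spirals were split into paired sections in 10 mL baths of modified Krebs at 37 °C, gassed with 95% O₂/5% CO₂, under 2 g resting tension. After 60 min equilibration (washes every 15 min), reproducible contractions to 8 nM LTD₄ or 8 nM LTE₄ were obtained. Compound was added for 10 min, then agonist challenge repeated; percent inhibition is relative to the vehicle-treated paired section.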

Cavia porcellus [2] = organism: Cavia porcellus; assay: Percent inhibition of the leukotriene E4 (LTE4)-induced contraction of guinea pig tracheal spirals at 10 uM concentration; NS means data was not statistically significant.; assay type: functional; conditions: Trachea; how it was run: as §1
Cavia porcellus [3] = organism: Cavia porcellus; assay: Percent inhibition of the leukotriene D4 (LTD4)-induced contraction of guinea pig tracheal spirals at 4 uM concentration; NS means data was not statistically significant.; assay type: functional; conditions: Trachea; how it was run: as §1
Cavia porcellus [4] = organism: Cavia porcellus; assay: Inhibition of the leukotriene D4 (LTD4)-induced contraction of guinea pig tracheal spirals at 10 uM concentration; assay type: functional; conditions: Trachea; how it was run: as §1
Cavia porcellus [5] = organism: Cavia porcellus; assay: Percent inhibition of the leukotriene D4 (LTD4)-induced contraction of guinea pig tracheal spirals at 50 uM concentration; NS means data was not statistically significant.; assay type: functional; conditions: Trachea; how it was run: as §1
Cavia porcellus [6] = organism: Cavia porcellus; assay: Percent inhibition of the leukotriene D4 (LTD4)-induced contraction of guinea pig tracheal spirals at 4 uM concentration; NS means data was not statistically significant; assay type: functional; conditions: Trachea; how it was run: as §1
Cavia porcellus [7] = organism: Cavia porcellus; assay: Percent inhibition of the leukotriene E4 -induced contraction of guinea pig tracheal spirals at 10 uM concentration; assay type: functional; conditions: Trachea; how it was run: as §1
Cavia porcellus [8] = organism: Cavia porcellus; assay: Percent inhibition of the leukotriene E4 -induced contraction of guinea pig tracheal spirals at 1 uM concentration; assay type: functional; conditions: Trachea; how it was run: as §1
Cavia porcellus [9] = organism: Cavia porcellus; assay: Percent inhibition of the leukotriene E4 (LTE4)-induced contraction of guinea pig tracheal spirals at 50 uM concentration; NS means data was not statistically significant; assay type: functional; conditions: Trachea; how it was run: as §1
Cavia porcellus [10] = organism: Cavia porcellus; assay: Percent inhibition of the leukotriene E4 (LTE4)-induced contraction of guinea pig tracheal spirals at 50 uM concentration; NS means data was not statistically significant.; assay type: functional; conditions: Trachea; how it was run: as §1
Cavia porcellus [11] = assay: Compound (50 mg/kg, intraperitoneally) was tested in spontaneously breathing, conscious guinea pigs challenged with aerosolized LTD4 (30-min pretreatment); assay type: functional
[12] = target: T1, Cysteinyl leukotriene receptor 1 (Cavia porcellus) (UniProt Q2NNR5); assay: Dissociation constant (KB) […] was evaluated in vitro in isolated guinea pig tracheal strips
T1 sequence (whole entry): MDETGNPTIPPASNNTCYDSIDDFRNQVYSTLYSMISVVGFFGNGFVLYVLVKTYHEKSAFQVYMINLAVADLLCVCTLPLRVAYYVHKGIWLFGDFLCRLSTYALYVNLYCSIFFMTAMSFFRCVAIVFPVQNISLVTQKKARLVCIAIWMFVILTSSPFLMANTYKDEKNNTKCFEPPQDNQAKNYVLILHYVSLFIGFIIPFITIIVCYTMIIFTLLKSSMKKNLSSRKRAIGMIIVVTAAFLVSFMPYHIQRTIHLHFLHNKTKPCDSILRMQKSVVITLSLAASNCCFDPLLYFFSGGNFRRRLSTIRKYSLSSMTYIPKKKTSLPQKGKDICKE

Cavia porcellus [13] = assay: Compound (50 mg/kg, intraperitoneally) was tested in spontaneously breathing, conscious guinea pigs challenged with aerosolized LTD4 (60-min pretreatment); assay type: functional
[14] = target: T1, Cysteinyl leukotriene receptor 1 (Cavia porcellus); assay: Dissociation constant (KB) versus Cysteinyl leukotriene D4 receptor was evaluated in vitro in isolated guinea pig tracheal strips
Cavia porcellus [15] = organism: Cavia porcellus; assay: Percent inhibition of the leukotriene E4 (LTE4)-induced contraction of guinea pig tracheal spirals at 50 uM concentration; assay type: functional; conditions: Trachea; how it was run: as §1
Cavia porcellus [16] = organism: Cavia porcellus; assay: Percent inhibition of the leukotriene D4 (LTD4)-induced contraction of guinea pig tracheal spirals at 5 uM concentration; assay type: functional; conditions: Trachea; how it was run: as §1
Cavia porcellus [17] = organism: Cavia porcellus; assay: Percent inhibition of the leukotriene E4 (LTE4)-induced contraction of guinea pig tracheal spirals at 10 uM concentration; assay type: functional; conditions: Trachea; how it was run: as §1
Cavia porcellus [18] = organism: Cavia porcellus; assay: Percent inhibition of the leukotriene E4 (LTE4)-induced contraction of guinea pig tracheal spirals at 5 uM concentration; assay type: functional; conditions: Trachea; how it was run: as §1
Cavia porcellus [19] = organism: Cavia porcellus; assay: Percent inhibition of the leukotriene E4 ([…])-induced contraction of guinea pig tracheal spirals at 1 uM concentration; NS means data was not statistically significant.; assay type: functional; conditions: Trachea; how it was run: as §1
Cavia porcellus [20] = organism: Cavia porcellus; assay: Percent inhibition of the leukotriene D4-induced contraction of guinea pig tracheal spirals at 4 uM concentration; assay type: functional; conditions: Trachea; how it was run: as §1
Cavia porcellus [21] = assay: Compound (50 mg/kg, intraperitoneally) was tested in spontaneously breathing, conscious guinea pigs challenged with aerosolized LTD4 (60-min pretreatment); NS means data were not statistically significant.; assay type: functional, organism-based
Cavia porcellus [22] = organism: Cavia porcellus; assay: Percent inhibition of the leukotriene E4 (LTE4)-induced contraction of guinea pig tracheal spirals at 1 uM concentration; assay type: functional; conditions: Trachea; how it was run: as §1
Cavia porcellus [23] = organism: Cavia porcellus; assay: Percent inhibition of the leukotriene D4 (LTD4)-induced contraction of guinea pig tracheal spirals at 1 uM concentration; assay type: functional; conditions: Trachea; how it was run: as §1
Cavia porcellus [24] = organism: Cavia porcellus; assay: Percent inhibition of the leukotriene E4 (LTE4)-induced contraction of guinea pig tracheal spirals at 3.3 uM concentration; conditions: Trachea
Cavia porcellus [25] = organism: Cavia porcellus; assay: Percent inhibition of the leukotriene D4 (LTD4)-induced contraction of guinea pig tracheal spirals at 10 uM concentration; assay type: functional; conditions: Trachea; how it was run: as §1

SMILES: CCCc1c(OCC(O)CNC(CS)C(=O)NCC(=O)O)ccc(C(C)=O)c1O (stereo unspecified)
inhibition at 100 µM (Cavia porcellus [1]): 33%

SMILES: CCCc1cc2c(C)cc(=O)oc2cc1OCc1ccc(C(=O)O)cc1OC
inhibition (Cavia porcellus [2]): Not statistically significant

SMILES: CCCc1c(OCc2ccc(C(=O)O)cc2OC)ccc(C(C)=O)c1N
inhibition (Cavia porcellus [3]): Not statistically significant
inhibition at 10 µM (Cavia porcellus [4]): 43%

SMILES: CCCCCCc1c(OCc2ccc(C(=O)O)cc2OC)ccc(C(C)=O)c1O
inhibition (Cavia porcellus [5]): Not statistically significant

SMILES: CCCc1c(OCc2ccc(C(=O)O)c(OC)c2)ccc(C(C)=O)c1O
inhibition at 10 µM (Cavia porcellus [4]): 44%
inhibition (Cavia porcellus [6]): Not statistically significant

SMILES: COc1cc(C(=O)O)ccc1COc1ccc(C(C)=O)c(O)c1Cc1ccccc1
inhibition at 10 µM (Cavia porcellus [7]): 100%
inhibition at 1 µM (Cavia porcellus [8]): 39%

SMILES: CCCc1c(OCc2ccc(C(=O)O)cc2OC)ccc(CCC(=O)O)c1O
inhibition (Cavia porcellus [9]): Not statistically significant

SMILES: COc1cc(C(=O)O)ccc1COc1ccc(C(C)=O)c(O)c1CCCC(=O)O
inhibition (Cavia porcellus [10]): Not statistically significant

Kb [12]: 0.52 µM
SMILES: CCCc1c(OCc2ccc(C(=O)O)cc2F)ccc(C(C)=O)c1O
Protection (Cavia porcellus [11]): 18%
inhibition at 10 µM (Cavia porcellus [4]): 99%
Protection (Cavia porcellus [13]): 0%

Kb [14]: 0.36 µM
SMILES: CCCc1c(OCc2ccc(C(=O)O)cc2OC)ccc(C(C)=O)c1O
inhibition at 10 µM (Cavia porcellus [4]): 99%
Protection (Cavia porcellus [13]): 19%

Kb [14]: 0.18 µM
SMILES: CCCc1c(OCCCCc2nnn[nH]2)ccc(C(C)=O)c1O [TOMELUKAST]
Protection (Cavia porcellus [13]): 49%

SMILES: CCCc1c(OCc2ccc(C(=O)O)cc2OC)ccc(C(N)=O)c1O
inhibition at 10 µM (Cavia porcellus [4]): 72%
inhibition at 50 µM (Cavia porcellus [15]): 86%

SMILES: CCC(C)c1c(OCc2ccc(C(=O)O)cc2OC)ccc(C(C)=O)c1O (stereo unspecified)
inhibition at 10 µM (Cavia porcellus [4]): 100%
inhibition at 5 µM (Cavia porcellus [16]): 85%

SMILES: CCCc1c(OCc2ccc(C(=O)O)cc2OC)ccc(C(=O)CC)c1O
inhibition at 10 µM (Cavia porcellus [17]): 97%
inhibition at 5 µM (Cavia porcellus [18]): 73%
inhibition (Cavia porcellus [19]): Not statistically significant

SMILES: CCCc1c(OCC(O)COc2ccc3c(=O)cc(C(=O)O)oc3c2CCC)ccc(C(C)=O)c1O (stereo unspecified) [FPL-55712]
Protection (Cavia porcellus [11]): 32%
inhibition at 4 µM (Cavia porcellus [20]): 62%
Protection (Cavia porcellus [21]): inactive

Kb [12]: 1.64 µM
SMILES: C=C(C)Cc1c(OCc2ccc(C(=O)O)cc2OC)ccc(C(C)=O)c1O
inhibition at 5 µM (Cavia porcellus [18]): 82%
Protection (Cavia porcellus [13]): 30%
inhibition at 1 µM (Cavia porcellus [22]): 35%

Kb [12]: 0.17 µM
SMILES: CCCc1c(OCc2ccc(C(=O)O)c(Br)c2)ccc(C(C)=O)c1O
inhibition at 1 µM (Cavia porcellus [23]): 30%
Protection (Cavia porcellus [13]): 69%

SMILES: CCCc1c(OCc2ccc(C(=O)Nc3nn[nH]n3)cc2OC)ccc(C(C)=O)c1O
inhibition at 3.3 µM (Cavia porcellus [24]): 43%

SMILES: CCCc1c(OCc2ccc(C(=O)O)cc2OC)ccc(C=O)c1O
inhibition at 10 µM (Cavia porcellus [25]): 54%

SMILES: CCCc1c(OCc2cccc(C(=O)O)c2)ccc(C(C)=O)c1O
inhibition at 10 µM (Cavia porcellus [4]): 50%
inhibition at 100 µM (Cavia porcellus [1]): 100%

Reference: ChEMBL document CHEMBL1124444, “Hydroxyacetophenone-derived antagonists of the peptidoleukotrienes” (1989)
